# Data as given in PubChem BioAssay.
# Calls of active or inactive are those of the source.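 Rule for the calls, unless noted: active = a full or partial loss of lipid-probe fluorescence in the fish gall bladder, intestine or both, judged by eye; inactive = no fluorescence loss, or compound toxic to the fish.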
# Experiments:
# [1] = inhibitors of TNFa-induced NFkB p65 translocation, primary screen, imaging, HUVEC, MLSMR starter and 10KST1 sets (AID 438;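 active = inhibition above 20% together with a positive visual image hit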;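 note: compound added about 3h40 before a 20 min TNFalpha stimulation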;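 for inhibition: signal is the nuclear over cytoplasmic p65 intensity ratio per well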); settings: HUVEC TNFa-induced p65 nuclear translocation; cell count: measured here: nuclei count (cytotoxicity indicator), at 2.08 µM; inhibition: at 2 µM, stronger effect = higher value, 0% TNFa-plus-vehicle, 100% no-TNFa wells
# [2] = endothelial E-selectin expression blockers – imaging, HUVEC, immunofluorescence, MLSMR starter and 10KST1 sets, primary screen (AID 487;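 active = visually confirmed hit in the image check and inhibition above 20%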;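 for inhibition: signal is fraction of cell area covered by stained E-selectin grains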;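 for nuclei count: 100% = median nuclei count of all wells on the same plate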); settings: HUVEC TNFalpha-induced E-selectin immunofluorescence imaging, at 2 µM; inhibition: stronger effect = higher value; nuclei count: measured here: cell number, toxicity
# [3] = Primary imaging screen for DUSP6 inhibitors that restore phospho-Erk in transfected HeLa cells, chemical complementation (AID 609;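 active = compounds giving at least 50% inhibition in the cell-based MKP-3 phosphatase rescue imaging test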;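 for inhibition: phospho-Erk level distribution per well compared with pooled transfected vehicle control wells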); settings: HeLa MKP-3 transfected, phospho-Erk imaging KS statistic, at 10 µM, cells stimulated with TPA for 15 min
# [4] = molecular target: Dual specificity protein phosphatase 6 (Homo sapiens) (UniProt Q16828); test: as above; settings: HeLa MKP-3 transfected, phospho-Erk imaging KS statistic; at 10 µM; stronger effect = higher value; cells stimulated with TPA for 15 min
# [5] = molecular target: Voltage-gated potassium channel subunit beta-2 (Rattus norvegicus) (UniProt P62483); test: inhibitors of rat Kvbeta2 reductase activity – biochemical, NADPH fluorescence, primary screen (AID 622;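 active = fluorescence slope higher than the sample average by over 3 SD, cut at about -0.22 in these data, passing the limit was not always enough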;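 note: slope of raw intensity against log time taken from 70 to 1610 s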); settings: recombinant KvBeta, 4-cyanobenzaldehyde reduction, at 10 µM, stronger effect = higher value
# [6] = molecular target: Voltage-gated potassium channel subunit beta-2 (Rattus norvegicus) (UniProt P62483); test: enhancers of rat Kvbeta2 NADPH turnover – biochemical, NADPH fluorescence, primary screen (AID 623;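 active = NADPH fluorescence slope more negative than the mean of all samples by about 3 SD, 99.7% confidence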;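 note: fluorescence intensity change per second fitted from 20 to 320 s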); settings: Recombinant KvBeta, NADPH fluorescence decrease slope, 10 min; at 10 µM; stronger effect = lower value
# [7] = molecular target: Alpha-2C adrenergic receptor (Homo sapiens) (UniProt P18825); test: compounds altering alpha2C-coupled GIRK flux – cell-based, HEK293 alpha2C/GIRK1/2, thallium flux, primary screen (AID 624;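 active = fluorescence slope after compound addition differing from the mean of all screened samples at 99.7% confidence, in either direction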;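 note: slope of fluorescence ratio to pre-addition baseline per second over 15 to 24 s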); settings: thallium flux BTC fluorescence, at 10 µM, actives lie on both sides
# [8] = inhibitors of larval lipid processing in zebrafish, primary screen, whole organism, PED6 fluorescence, gall bladder and intestine (AID 686); settings: Zebrafish larvae PED6 lipid processing, fluorescence scoring; screened at 20 µM (by protocol);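 note: larvae 5 to 7 days old with five fish per well; signal comes from phospholipase A2 cleavage of quenched PED6 carried via bile; overnight exposure to compound and PED6 before scoring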
# Procedure, shortened: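 Doses: 20 µM single dose. Test system: live zebrafish larvae aged 5-7 days, whole organism. Quantity: five larvae per well. Measured by: By-eye fluorescence microscopy. Reagent: ingested quenched lipid PED6 at 100 nM. Read-out: visual per-well fluorescence inhibition score. Times: overnight exposure of larvae to compound plus PED6.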
# [9] = loss of swimming-algae plug formation – whole organism, Chlamydomonas reinhardtii, WT vs cilia-less mutant, absorbance, 96-well, primary screen (AID 463189;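 active = inhibition at or above 50% relative to wild type and mutant plate controls; inactive = inhibition below 50%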;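 note: 0% = wild type cc124 cells in DMSO and 100% = ciliumless bld1 mutant cells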); settings: Chlamydomonas reinhardtii gravitaxis, OD600 absorbance, 2 days; at 10 µM; stronger effect = higher value
# [10] = measured here: cell density z-score
# [11] = measured here: nuclear c-Myc green intensity z-score
# [12] = measured here: nuclear pErk red intensity z-score, stronger effect = higher value
# Sequence of Dual specificity protein phosphatase 6 (Homo sapiens) (Q16828 whole entry, looked up): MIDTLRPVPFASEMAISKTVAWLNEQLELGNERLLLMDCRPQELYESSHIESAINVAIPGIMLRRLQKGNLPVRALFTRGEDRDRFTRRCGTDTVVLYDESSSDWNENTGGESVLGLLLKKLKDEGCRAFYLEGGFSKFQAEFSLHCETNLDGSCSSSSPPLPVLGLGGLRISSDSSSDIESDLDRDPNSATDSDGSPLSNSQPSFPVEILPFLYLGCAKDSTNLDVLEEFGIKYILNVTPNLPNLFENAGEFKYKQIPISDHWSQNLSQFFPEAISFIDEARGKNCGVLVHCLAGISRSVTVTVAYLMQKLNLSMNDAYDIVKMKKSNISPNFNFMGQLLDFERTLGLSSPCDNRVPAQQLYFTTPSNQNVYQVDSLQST
# Sequence of Alpha-2C adrenergic receptor (Homo sapiens) (P18825 whole entry, looked up): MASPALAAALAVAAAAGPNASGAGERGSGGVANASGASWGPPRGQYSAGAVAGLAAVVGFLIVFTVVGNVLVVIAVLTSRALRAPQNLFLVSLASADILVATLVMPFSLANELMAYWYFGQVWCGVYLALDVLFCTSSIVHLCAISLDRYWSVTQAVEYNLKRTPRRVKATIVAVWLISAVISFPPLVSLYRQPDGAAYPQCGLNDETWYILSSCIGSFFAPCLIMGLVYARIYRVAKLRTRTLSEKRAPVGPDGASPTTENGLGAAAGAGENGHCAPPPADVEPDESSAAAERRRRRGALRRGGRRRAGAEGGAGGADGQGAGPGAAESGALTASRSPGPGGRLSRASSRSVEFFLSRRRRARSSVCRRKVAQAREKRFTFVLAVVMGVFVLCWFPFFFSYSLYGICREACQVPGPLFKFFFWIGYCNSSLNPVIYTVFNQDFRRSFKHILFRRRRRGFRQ
# Sequence of Voltage-gated potassium channel subunit beta-2 (Rattus norvegicus) (P62483 whole entry, looked up): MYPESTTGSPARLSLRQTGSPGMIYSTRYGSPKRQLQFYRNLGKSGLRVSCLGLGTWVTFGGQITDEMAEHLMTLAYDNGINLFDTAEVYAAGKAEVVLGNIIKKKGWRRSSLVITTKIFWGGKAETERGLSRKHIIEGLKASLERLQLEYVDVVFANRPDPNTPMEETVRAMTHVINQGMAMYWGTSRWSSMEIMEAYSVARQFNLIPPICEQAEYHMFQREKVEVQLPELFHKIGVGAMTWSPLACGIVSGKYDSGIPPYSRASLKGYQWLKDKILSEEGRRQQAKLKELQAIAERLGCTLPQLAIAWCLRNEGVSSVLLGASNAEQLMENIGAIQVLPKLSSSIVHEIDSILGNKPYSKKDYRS
SMILES,cell count [1],inhibition [1],inhibition [2],nuclei count [2] [%],"z-score [3, 10]","z-score [3, 11]","z-score [3, 12]",inhibition [4],fluorescence slope [5],NADPH fluorescence slope [6],slope [7],outcome [8],inhibition [9]
COc1ccc(C2CC(C(F)(F)F)n3ncc(C(=O)NCC4CCCO4)c3N2)cc1OC (stereo unspecified),536,-1.8% (inactive),12.3% (inactive),132,-0.241,-1.11,1.35,3.66% (inactive),-0.51 (inactive),-6.1e-05 (inactive),0.00469 (inactive),inactive,-9.44% (inactive)
CC1(C)Cc2c(sc3nc(SCC#N)n(C4CCCCC4)c(=O)c23)CO1,633,-10.8% (inactive),51% (inactive),154,-1.73,0.192,0.926,6.04% (inactive),-0.356 (inactive),-4.5e-05 (inactive),0.0054 (inactive),inactive,-8.06% (inactive)
CCN(CC)CCN1C(=O)C(=O)/C(=C(/O)c2ccc(F)cc2)C1c1cccnc1 (stereo unspecified),488,-18.4% (inactive),-35.7% (inactive),128,-0.0126,-0.441,0.45,-2.47% (inactive),-0.493 (inactive),-5.5e-05 (inactive),0.00472 (inactive),inactive,-7.28% (inactive)
Cc1cc(C)n(CC(=O)n2nc(C)cc2C)n1,519,-6.2% (inactive),-24.6% (inactive),81.7,0.222,0.17,0.394,5.95% (inactive),-0.492 (inactive),-2.9e-05 (inactive),0.00514 (inactive),inactive,15% (inactive)
Cc1ccc(OCc2nnc(NC(=O)c3ccco3)s2)c(C)c1,438,-7.3% (inactive),15.6% (inactive),106,-0.686,-0.603,0.0542,-1.12% (inactive),-0.308 (inactive),-1.3e-05 (inactive),0.00608 (inactive),inactive,-4.85% (inactive)
CNC(=O)c1ncnnc1N(C)C(=O)NCc1ccccc1,506,-21% (inactive),-54.6% (inactive),134,0.229,0.0819,-1.12,-9.66% (inactive),-0.531 (inactive),-2.3e-05 (inactive),0.00729 (inactive),inactive,9.13% (inactive)
CCOC(=O)c1ccc(N2CC(O)=C(c3nc4ccccc4c(=O)[nH]3)C2=N)cc1,623,-11.3% (inactive),45.3% (inactive),186,-1.54,0.558,1.53,-13.3% (inactive),-0.208 (inactive),-1.8e-05 (inactive),0.00503 (inactive),inactive,2.42% (inactive)
CCOC(=O)c1[nH]c2cc3c(cc2c1NC(=O)CN1CCCCC1C)OCO3 (stereo unspecified),588,-1.8% (inactive),46.2% (inactive),167,0.894,-1.11,-0.403,-10.5% (inactive),-0.229 (inactive),-2e-05 (inactive),0.00474 (inactive),inactive,-2.82% (inactive)
Cc1cc(=O)oc(C)c1C(=O)NCCNC(=O)c1c(C)cc(=O)oc1C,496,-5.9% (inactive),-127% (inactive),140,0.642,-0.299,1.3,-14% (inactive),-0.534 (inactive),-3.6e-05 (inactive),0.0046 (inactive),inactive,-8.5% (inactive)
Cc1cc(C)cc(-n2c3nc4ccccc4nc3c3c(=O)n(Cc4ccco4)cnc32)c1,319,-15.5% (inactive),-94.4% (inactive),134,0.126,-0.244,-0.872,3.5% (inactive),-0.396 (inactive),-0.000101 (inactive),0.0051 (inactive),inactive,-2.54% (inactive)
CCOc1nc(SC(C(C)=O)C(=O)Nc2ccccc2)nc(N(C)C)n1 (stereo unspecified),302,-20.6% (inactive),10.9% (inactive),91.5,0.486,-0.655,-1.33,10.5% (inactive),-0.456 (inactive),-9.6e-06 (inactive),0.00845 (inactive),inactive,-7.41% (inactive)
C=CCSc1nc(C)c(CC=C)c(=O)[nH]1,482,-4.7% (inactive),-71.1% (inactive),87.6,0.711,-0.59,0.352,11.9% (inactive),-0.472 (inactive),-1.2e-06 (inactive),0.00783 (inactive),inactive,31.6% (inactive)
CC(C)c1nc(N2CCOCC2)c(C#N)c2c1CCC2,533,2.9% (inactive),-92.4% (inactive),140,0.739,-0.974,-0.00414,10.5% (inactive),-0.511 (inactive),3.3e-06 (inactive),0.0055 (inactive),inactive; toxic,-0.955% (inactive)
Cc1ccc(-c2nn3c(-c4cccc(Cl)c4)nnc3s2)cc1,482,-6.6% (inactive),-115% (inactive),128,-1.6,-0.179,1.45,-7.86% (inactive),-0.434 (inactive),7.3e-06 (inactive),0.00635 (inactive),inactive,26.8% (inactive)
CN1CCN(CCCCOc2ccc(F)cc2)CC1,488,-6.3% (inactive),-39.9% (inactive),114,1.94,-1.66,1.15,7.48% (inactive),-0.483 (inactive),-0.00016 (inactive),0.00459 (inactive),inactive,30.4% (inactive)
COC(=O)CN(c1cc(OC)ccc1OC)S(=O)(=O)c1ccc(OC)c(OC)c1,365,-5% (inactive),-37.1% (inactive),130,-0.822,0.297,-0.958,-2.59% (inactive),-0.417 (inactive),-0.000193 (inactive),0.00438 (inactive),inactive,-0.193% (inactive)
O=C(CCC1CCCC1)N1CCC(N2CCN(c3ccccc3)CC2)CC1,411,-9.4% (inactive),-188% (inactive),140,0.947,0.889,-0.837,9.39% (inactive),-0.446 (inactive),4.6e-06 (inactive),0.00549 (inactive),inactive,62.1% (active)
c1coc(-c2nnc3sc(Cc4cccs4)nn23)c1,593,-3.5% (inactive),60.4% (inactive),98.5,0.488,-1.26,-0.189,-13.3% (inactive),-0.5 (inactive),-4.8e-06 (inactive),0.00451 (inactive),inactive,5.83% (inactive)
Cc1ccnc(N2CCN(c3c4c(c(C#N)c5nc6ccccc6n35)CCC4)CC2)c1,585,-9% (inactive),-90.1% (inactive),135,-0.195,1.1,0.491,15.9% (inactive),-0.401 (inactive),-2e-05 (inactive),0.00557 (inactive),inactive,-3.36% (inactive)
CNC(=O)c1cc2c(ccc3ccccc32)oc1=N,498,-4% (inactive),-64.4% (inactive),134,0.106,1.1,-0.558,-0.159% (inactive),-0.075 (active),-2.6e-05 (inactive),0.00187 (inactive),inactive,0.922% (inactive)
CC1CN(C2CCN(C(=O)c3ccccc3Cl)CC2)CC(C)O1 (stereo unspecified),445,-0.2% (inactive),-214% (inactive),151,-0.321,-1.49,-0.453,-5.62% (inactive),-0.348 (inactive),-1.1e-05 (inactive),0.00459 (inactive),inactive,0.742% (inactive)
CC(=O)N1CCC2(CC1)C(C#N)=C(N)Oc1n[nH]c(C(F)(F)F)c12,509,-9.9% (inactive),-79.8% (inactive),156,1.26,0.347,-0.954,-1.12% (inactive),-0.349 (inactive),-1.5e-05 (inactive),0.00543 (inactive),inactive,10.5% (inactive)
COc1cc(OC)cc(C(=O)N2CCC(N3CCCCCC3)CC2)c1,372,-26.6% (inactive),-111% (inactive),132,2.06,-1.95,-0.585,32.7% (inactive),-0.337 (inactive),-2.1e-05 (inactive),0.00559 (inactive),inactive; toxic,29.1% (inactive)
COc1cc(-n2c3nc4ccccc4nc3c3c(=O)n(Cc4ccco4)cnc32)cc(OC)c1OC,308,-15.2% (inactive),-111% (inactive),168,-1.73,0.447,0.876,-3.5% (inactive),-0.417 (inactive),-0.000139 (inactive),0.00442 (inactive),inactive,3.2% (inactive)
Cc1nc2c(c(=O)n1CC1CCCO1)c1nc3ccccc3nc1n2Cc1ccc2c(c1)OCO2 (stereo unspecified),281,-7.1% (inactive),-128% (inactive),80.3,2.15,-0.362,-1.56,-0.584% (inactive),-0.42 (inactive),-0.000106 (inactive),0.00645 (inactive),inactive,9.64% (inactive)
CCn1cc(C(=O)NCCCN(C)C)c(=O)c2cc(F)c(N3CCN(C)CC3)cc21,360,-2.8% (inactive),-88% (inactive),130,-0.583,1.7,-0.542,-7.28% (inactive),-0.286 (inactive),-5e-06 (inactive),0.00472 (inactive),inactive,22% (inactive)
Cc1nc2c(c(=O)n1CC1CCCO1)c1nc3ccccc3nc1n2CCC(C)C (stereo unspecified),327,-4.1% (inactive),-30.1% (inactive),177,1.21,-0.55,1.04,-0.584% (inactive),-0.381 (inactive),-0.000104 (inactive),0.00821 (inactive),inactive,24.8% (inactive)
